This note sets out measurements from ChEMBL document CHEMBL1146753, “Tetrahydroisoquinolines as subtype selective estrogen agonists/antagonists” (Bioorg Med Chem Lett, 2004).

Test [1] addresses T1, Estrogen receptor (Homo sapiens, UniProt P03372).
T1 sequence (P03372 whole entry): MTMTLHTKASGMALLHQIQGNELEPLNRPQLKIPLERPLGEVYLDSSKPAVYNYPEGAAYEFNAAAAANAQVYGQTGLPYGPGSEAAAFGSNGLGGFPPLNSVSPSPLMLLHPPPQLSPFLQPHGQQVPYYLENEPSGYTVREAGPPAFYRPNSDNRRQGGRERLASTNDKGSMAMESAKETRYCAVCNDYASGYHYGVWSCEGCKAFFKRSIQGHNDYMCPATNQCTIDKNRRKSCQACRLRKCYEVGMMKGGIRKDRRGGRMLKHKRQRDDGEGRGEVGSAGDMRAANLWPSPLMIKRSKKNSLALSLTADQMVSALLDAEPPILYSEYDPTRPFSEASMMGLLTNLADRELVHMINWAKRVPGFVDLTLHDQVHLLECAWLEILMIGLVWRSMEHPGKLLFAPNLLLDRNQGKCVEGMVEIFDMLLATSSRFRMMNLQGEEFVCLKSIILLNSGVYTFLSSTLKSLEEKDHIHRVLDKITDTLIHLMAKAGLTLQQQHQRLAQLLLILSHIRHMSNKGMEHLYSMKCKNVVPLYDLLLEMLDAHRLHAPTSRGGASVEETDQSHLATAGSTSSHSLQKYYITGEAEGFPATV
The experiment in a line: In vitro concentration required to inhibit [3H]estradiol binding to human estrogen receptor alpha expressed in 293T cells. It counts as cell-based.

The target in test [2] is Estrogen receptor beta (Homo sapiens, UniProt Q92731). Nature of the test: In vitro concentration required to inhibit [3H]estradiol binding to human estrogen receptor beta expressed in 293T cells. It counts as cell-based. The method in brief: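 Increasing competitor concentrations from DMSO stocks. Incubated 16 h at 4 °C. Dextran-coated charcoal for 15 min at room temperature, then centrifuged. Supernatant counted by scintillation. Means of ≥3 experiments.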
Sequence of Estrogen receptor beta (Q92731 whole entry): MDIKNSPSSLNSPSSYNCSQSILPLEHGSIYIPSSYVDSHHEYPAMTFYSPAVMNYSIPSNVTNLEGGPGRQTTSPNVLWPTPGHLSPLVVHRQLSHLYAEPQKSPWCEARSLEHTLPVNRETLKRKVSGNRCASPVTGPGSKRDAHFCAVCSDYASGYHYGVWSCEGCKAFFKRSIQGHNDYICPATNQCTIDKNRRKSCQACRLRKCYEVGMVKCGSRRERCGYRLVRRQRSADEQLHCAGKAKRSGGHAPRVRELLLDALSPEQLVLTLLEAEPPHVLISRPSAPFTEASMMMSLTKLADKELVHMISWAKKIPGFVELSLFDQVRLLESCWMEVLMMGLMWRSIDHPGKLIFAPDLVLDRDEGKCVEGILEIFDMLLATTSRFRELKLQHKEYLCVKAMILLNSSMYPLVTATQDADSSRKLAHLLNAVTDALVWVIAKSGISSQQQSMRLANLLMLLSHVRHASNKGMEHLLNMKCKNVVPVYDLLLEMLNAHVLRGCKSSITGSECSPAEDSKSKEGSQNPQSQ

The subject of test [3] is MCF7. Nature of the test: Inhibitory concentration required for antagonistic activity in MCF-7 cell lines derived from breast tumors that predominantly express ER-alpha. The conditions noted are these: Homo sapiens. It counts as functional, cell-based.
The test system of test [4] is MCF7. Nature of the test: Percent inhibition of antagonistic activity in MCF-7 cell lines derived from breast tumors that predominantly express ER-alpha. Format: functional, Homo sapiens.
In test [5] the test system is MCF7. The experiment in a line: Effective concentration required for agonistic activity in MCF-7 cell lines derived from breast tumors that predominantly express ER-alpha. The conditions noted are these: Homo sapiens. Format: functional, cell-based. The method in brief:
(§1)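 MCF7 cells plated at 6000/well in IMDM with 5% FBS and attached overnight. Steroid-depleted over 48 h with two changes of medium containing 5% charcoal-dextran stripped FBS. Compounds given as log dilutions from 10^-13 to 10^-6 M in 0.1% DMSO, 8 replicate wells each. Medium and compound renewed at day 4. DNA content measured by Hoechst 33258 after 7 days total exposure.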

Test [6] has as its system MCF7. The experiment in a line: Percent agonistic activity in MCF-7 cell lines derived from breast tumors that predominantly express ER-alpha. Format: functional, Homo sapiens. The method, boiled down: as §1

Take `O=C(N1CCc2cc(O)ccc2C1c1ccc(Br)cc1)C(F)(F)F` (stereo unspecified): the IC50 in test [1] is 0.165 µM; in test [2], 0.022 µM.

For `Oc1ccc2c(c1)CCN(c1ccccc1)C2Cc1ccccc1` (stereo unspecified), the IC50 in test [1] was determined as 0.0067 µM; in test [2], 0.0664 µM.

On to `Oc1ccc2c(c1)CCN(c1ccccc1)C2c1ccc(OCCN2CCCC2)cc1` (stereo unspecified), for which the values for the IC50 in test [1] and in test [2] were 0.0115 µM and 0.0222 µM, respectively.

As to `O=C(c1ccccc1)N1CCc2cc(O)ccc2C1c1ccc(OCCN2CCCC2)cc1` (stereo unspecified), the IC50 worked out at 0.562 µM in test [1] and 2.25 µM in test [2].

Consider `O=S(=O)(c1ccc2ccccc2c1)N1CCc2cc(O)ccc2C1c1ccc(OCCN2CCCC2)cc1` (stereo unspecified), for which the figures for the IC50 in test [1] and in test [2] were 0.112 µM and 1.08 µM, respectively.

With `Oc1ccc2c(c1)CCN(c1ccccc1)C2c1cccs1` (stereo unspecified), the IC50 in test [1] was determined as 0.05 µM; in test [2], 0.0263 µM.

Take `O=C(N1CCc2cc(O)ccc2C1c1ccccc1)C(F)(F)F` (stereo unspecified): the IC50 was 0.235 µM in test [1] and 0.0274 µM in test [2].

With `O=C(N1CCc2cc(O)ccc2[C@@H]1c1ccc(O)cc1)C(F)(F)F`, the IC50 in test [1] and in test [2] was above 3.2 µM in each case.

Regarding `Cc1ccc(S(=O)(=O)N2CCc3cc(O)ccc3C2c2ccc(OCCN3CCCC3)cc2)cc1` (stereo unspecified), the concentration for half-maximal inhibition (IC50) came out at 0.0298 µM in test [3], 0.0248 µM in test [1] and 0.0712 µM in test [2]. In test [4], this compound returned an Inhibition of 66%.

In test [5], `Oc1ccc2c(c1)CCN(c1ccccc1)C2C1CCCCC1` (stereo unspecified) showed a concentration giving a half-maximal response (EC50) of 0.0111 µM. The compound also gave an Activity in test [6] of 93%. The IC50 stood at 0.0298 µM in test [1] and 0.099 µM in test [2].

As for `O=S(=O)(c1ccccc1)N1CCc2cc(O)ccc2C1c1ccc(OCCN2CCCC2)cc1` (stereo unspecified), the IC50 in test [1] is 0.0052 µM; in test [2], 0.0185 µM.

With `O=S(=O)(c1ccccc1)N1Cc2cc(O)ccc2C(c2ccc(O)cc2)C1` (stereo unspecified), the IC50 is 0.12 µM in test [1] and 0.0417 µM in test [2].

Turning to `O=C(N1CCc2cc(O)ccc2C1c1ccc(OCCN2CCCC2)cc1)C(F)(F)F` (stereo unspecified), the 50% inhibitory concentration (IC50) came to 0.0866 µM in test [3], 0.0287 µM in test [1] and 0.0933 µM in test [2]. This compound also had an Inhibition in test [4] of 83%.

With `Oc1ccc2c(c1)CCN(c1ccccc1)C2CC1CCCCC1` (stereo unspecified), the IC50 in test [1] was 0.0531 µM; in test [2], 0.295 µM.

As to `CC(C)C1c2ccc(O)cc2CCN1c1ccccc1` (stereo unspecified), the IC50 in test [1] came out at 0.0427 µM; in test [2], 0.18 µM.

For `Oc1ccc2c(c1)CCN(c1ccccc1)C2c1ccccc1` (stereo unspecified), the IC50 in test [1] turned out to be 0.0307 µM; in test [2] it was 0.0488 µM.

For the compound `O=C(N1CCc2cc(O)ccc2C1c1cccs1)C(F)(F)F` (stereo unspecified), the IC50 was determined as 0.385 µM in test [1] and 0.0635 µM in test [2].

In the case of `CCCc1ccc(S(=O)(=O)N2CCc3cc(O)ccc3C2c2ccc(OCCN3CCCC3)cc2)cc1` (stereo unspecified), the results for the IC50 in test [1] and in test [2] were 0.0294 µM and 0.133 µM, respectively.

Take `Oc1ccc2c(c1)CCN(Cc1ccc3c(c1)OCO3)C2c1ccc(OCCN2CCCC2)cc1` (stereo unspecified): the results for the IC50 in test [1] and in test [2] were 0.0092 µM and 0.22 µM, respectively.

Turning to `O=C(c1ccccc1)N1Cc2cc(O)ccc2C(c2ccc(O)cc2)C1` (stereo unspecified), the IC50 came to 0.16 µM in test [1] and 0.0279 µM in test [2].

Regarding `O=S(=O)(c1cccc2ccccc12)N1CCc2cc(O)ccc2C1c1ccc(OCCN2CCCC2)cc1` (stereo unspecified), the figures for the 50% inhibitory concentration (IC50) in test [3], in test [1] and in test [2] were 0.0513 µM, 0.0056 µM and 0.0213 µM, respectively. For the same compound, the Inhibition in test [4] is given as 96%.

Regarding `O=C(N1Cc2cc(O)ccc2C(c2ccc(O)cc2)C1)C(F)(F)F` (stereo unspecified), the IC50 stood at 0.123 µM in test [1] and 0.0114 µM in test [2].

Turning to `O=C(N1CCc2cc(O)ccc2[C@H]1c1ccc(O)cc1)C(F)(F)F`, the IC50 came to 0.0536 µM in test [1] and 0.0089 µM in test [2].

In the case of `CN(C)C(=O)/C=C/c1ccc(N2CCc3cc(O)ccc3C2c2ccccc2)cc1` (stereo unspecified), the IC50 in test [1] was determined as 0.008 µM; in test [2] it was 0.0087 µM.

With `O=C(/C=C/c1ccc(N2CCc3cc(O)ccc3C2c2ccccc2)cc1)N1CCOCC1` (stereo unspecified), the results for the IC50 in test [1] and in test [2] were 0.0059 µM and 0.0048 µM, respectively.

Take `O=S(=O)(c1cccc2ccccc12)N1Cc2cc(O)ccc2C(c2ccc(O)cc2)C1` (stereo unspecified): the results for the IC50 in test [1] and in test [2] were 0.028 µM and 0.0107 µM, respectively.

`Oc1ccc(C2CN(Cc3ccccc3)Cc3cc(O)ccc32)cc1` (stereo unspecified): the IC50 amounted to 0.0201 µM in test [1] and 0.0131 µM in test [2].

As to `CCOC(=O)N1CCc2cc(O)ccc2C1c1ccc(OCCN2CCCC2)cc1` (stereo unspecified), the results for the IC50 in test [1] and in test [2] were 0.0443 µM and 0.293 µM, respectively.

Consider `Oc1ccc2c(c1)CCN(Cc1ccccc1)C2c1ccc(OCCN2CCCC2)cc1` (stereo unspecified), for which the 50% inhibitory concentration (IC50) in test [1] was 0.0047 µM; in test [2], 0.0422 µM.
